The values below come from ChEMBL document CHEMBL2311311, “Synthesis and in vitro activity of 1,2,4-triazole-ciprofloxacin hybrids against drug-susceptible and drug-resistant bacteria” (Eur J Med Chem, 2013).

≈ marks a conversion by molar mass, not a printed value.

Experiment [1] relates to Micrococcus luteus. Briefly: Antimicrobial activity against Micrococcus luteus ATCC 10240 by broth microdilution method. The class given is functional. The gist of the method:
(§1)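 Inocula were saline (0.85% NaCl) suspensions at 0.5 McFarland (150 × 10⁶ CFU/mL). Compounds were first screened by agar dilution on Mueller-Hinton agar, and active ones then went to broth microdilution. MIC is the lowest concentration inhibiting growth. The negative control was medium containing DMSO at the final concentration, without compound.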
(In general: In broth dilution the organism is exposed to a series of concentrations in liquid medium.)

Experiment [2] concerns Bacillus cereus. Briefly: Antimicrobial activity against Bacillus cereus ATCC 10876 by broth microdilution method. It is filed as functional. An outline of the steps:
as §1

Experiment [3] relates to Bacillus subtilis. Briefly: Antimicrobial activity against Bacillus subtilis ATCC 6633 by broth microdilution method. It is filed as functional. An outline of the steps: as §1
Experiment [4] relates to Staphylococcus epidermidis. Briefly: Antimicrobial activity against Staphylococcus epidermidis ATCC 12228 by broth microdilution method. The class given is functional. The gist of the method: as §1
In experiment [5] the test system is Staphylococcus aureus. Briefly: Antimicrobial activity against Staphylococcus aureus ATCC 25923 by broth microdilution method. The class given is functional. An outline of the steps: as §1
The subject of experiment [6] is HEK293. Nature of the experiment: Cytotoxicity against HEK293 cells after 48 hrs by MTT assay. It is filed as cell-based. To be noted: Homo sapiens, HEK293, 48 h. The gist of the method: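 HEK-293 cells were seeded at 3 × 10⁵ cells/well and pre-incubated 24 h at 37 °C under 5% CO₂. Compounds came from 50 mg/mL DMSO stocks diluted in medium with 2% FBS, at final concentrations of 2–500. Exposure was 48 h at 37 °C with MTT formazan read on a plate reader. EC50 is growth inhibition relative to control cells, given as mean ± SD of three independent experiments.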

Experiment [7] concerns Micrococcus luteus. Briefly: Ratio of ciprofloxacin MIC to compound MIC for Micrococcus luteus ATCC 10240 by broth microdilution method. It is filed as functional.
Experiment [8] relates to Staphylococcus aureus. Nature of the experiment: Ratio of MBC to MIC for methicillin-resistant Staphylococcus aureus 14001 by broth microdilution method. The class given is functional. The gist of the method:
(§2)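 Inoculum in sterile saline (0.85% NaCl), adjusted to 0.5 McFarland (150 × 10⁶ CFU/mL). Compounds first screened by agar dilution on Mueller-Hinton agar, then titrated by broth microdilution. Medium with DMSO at the final concentration and no compound served as negative control. MIC is the lowest concentration inhibiting growth. MBC is the lowest concentration giving >99.9% reduction in CFU of the initial inoculum.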

Experiment [9] deals with Staphylococcus aureus. Briefly: Antimicrobial activity against methicillin-resistant Staphylococcus aureus 14001 by broth microdilution method. The class given is functional. An outline of the steps:
as §2

For experiment [10], the system named is Proteus mirabilis. Nature of the experiment: Antimicrobial activity against Proteus mirabilis ATCC 12453 by broth microdilution method. The class given is functional. An outline of the steps: as §1
Experiment [11] deals with Pseudomonas aeruginosa. Briefly: Antimicrobial activity against Pseudomonas aeruginosa ATCC 9027 by broth microdilution method. The class given is functional. The gist of the method:
as §1

Experiment [12] deals with Escherichia coli. Briefly: Antimicrobial activity against Escherichia coli ATCC 25922 by broth microdilution method. The class given is functional. An outline of the steps:
as §1

Experiment [13] relates to Pseudomonas aeruginosa. Nature of the experiment: Ratio of ciprofloxacin MIC to compound MIC for Pseudomonas aeruginosa ATCC 9027 by broth microdilution method. The class given is functional.
In experiment [14] the test system is Staphylococcus aureus. Nature of the experiment: Ratio of ciprofloxacin MIC to compound MIC for Staphylococcus aureus ATCC 25923 by broth microdilution method. It is filed as functional.
The nature of experiment [15]: Selectivity ratio of EC50 for HEK293 cells to MIC for methicillin-resistant Staphylococcus aureus 14001. The class given is functional. The gist of the method: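 HEK-293 cells grown at 37 °C in humidified 5% CO₂ with penicillin and […] streptomycin. Seeded at 3 × 10⁵ cells/well for 24 h. Compounds (50 mg/mL DMSO stock) were diluted in medium with 2% FBS to final 2–500 µg/mL and applied for 48 h at 37 °C. Read-out was MTT formazan. EC50 was taken relative to control-cell growth, mean ± SD of three independent experiments, then divided by the MRSA MIC.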

For experiment [16], the system named is Staphylococcus aureus. Briefly: Ratio of vancomycin MIC to compound MIC for methicillin-resistant Staphylococcus aureus 14001 by broth microdilution method. The class given is functional. The gist of the method:
as §2

For experiment [17], the system named is Staphylococcus aureus. Nature of the experiment: Ratio of ciprofloxacin MIC to compound MIC for methicillin-resistant Staphylococcus aureus 14001 by broth microdilution method. It is filed as functional. The gist of the method: as §2

With `CCn1c(-c2cccc(Cl)c2)nn(CN2CCN(c3cc4c(cc3F)c(=O)c(C(=O)O)cn4C3CC3)CC2)c1=S`, the MIC (commonly the lowest concentration that inhibits growth of the organism) in [1] was 0.84 µM (≈ 0.49 µg/mL); in [2], 0.2 µM (≈ 0.117 µg/mL); in experiment [3] it was 0.1 µM (≈ 0.0583 µg/mL); in experiment [4], 0.84 µM (≈ 0.49 µg/mL); in experiment [5], 0.84 µM (≈ 0.49 µg/mL); in [9], 0.41 µM (≈ 0.239 µg/mL). In addition, the values for the MIC in experiment [10], in experiment [11] and in experiment [12] were 0.051 µM (≈ 0.0297 µg/mL), 0.41 µM (≈ 0.239 µg/mL) and 0.051 µM (≈ 0.0297 µg/mL), respectively. The half-maximal effective concentration (EC50) (in general, the concentration giving half of the maximal effect) in experiment [6] was 39.7 µM. The figures for the Ratio in experiment [7] and in experiment [8] were 7.5 and 2, respectively. In addition, in experiment [9], the MBC (commonly the lowest tested concentration that kills the bacteria rather than only halting them) was determined as 0.84 µM (≈ 0.49 µg/mL).
For the compound `O=C(O)c1cn(C2CC2)c2cc(N3CCN(Cn4nc(-c5cccc(O)c5)n(-c5ccc(Cl)cc5Cl)c4=S)CC3)c(F)cc2c1=O`, the minimum inhibitory concentration (MIC) in experiment [1] was determined as 1.44 µM (≈ 0.981 µg/mL); in [2], 0.18 µM (≈ 0.123 µg/mL); in experiment [3], 0.18 µM (≈ 0.123 µg/mL); in experiment [4] it was 0.35 µM (≈ 0.239 µg/mL); in experiment [5], 0.35 µM (≈ 0.239 µg/mL); in [9] it was 0.35 µM (≈ 0.239 µg/mL). Further, the minimal inhibitory concentration (MIC) was 0.022 µM (≈ 0.015 µg/mL) in experiment [10], 0.088 µM (≈ 0.06 µg/mL) in experiment [11] and 0.044 µM (≈ 0.03 µg/mL) in experiment [12]. For the same compound, the Ratio in [13] is listed as 8; in experiment [14], 8.5; in [8], 2. The compound also had an MBC in [9] of 0.71 µM (≈ 0.484 µg/mL).
Take `O=C(O)c1cn(C2CC2)c2cc(N3CCN(Cn4nc(-c5cccc(O)c5)n(-c5cc(Cl)cc(Cl)c5)c4=S)CC3)c(F)cc2c1=O`: the MIC came out at 1.44 µM (≈ 0.981 µg/mL) in experiment [1]; 0.18 µM (≈ 0.123 µg/mL) in [2]; 0.18 µM (≈ 0.123 µg/mL) in [3]; 0.35 µM (≈ 0.239 µg/mL) in experiment [4]; 0.72 µM (≈ 0.491 µg/mL) in [5]; 0.088 µM (≈ 0.06 µg/mL) in experiment [9]. For the same compound, the minimal inhibitory concentration (MIC) in experiment [10] was 0.044 µM (≈ 0.03 µg/mL); in experiment [11] it was 0.088 µM (≈ 0.06 µg/mL); in [12], 0.022 µM (≈ 0.015 µg/mL). Further, the Ratio in experiment [13] was found to be 8; in [15] it was 600; in [16], 8; in [17], 17; in experiment [8], 4. In experiment [6], the EC50 came to 53 µM. The compound further had an MBC in [9] of 0.35 µM (≈ 0.239 µg/mL).
